Bioassay records (PubChem)
Only a sample is shown.
PGC1a Ac signal: compounds raising PGC1a acetylation signal, primary screen, PGC1a modulator project, cell-based, U2OS, AlphaScreen, signal-increasing mode | activation, % at 15.6 µM | actives 0.21% (n = 350,000) | overnight;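 active = every replicate reaching activation of at least 50%, whatever the mean replicate activation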;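 also: hits raise the AlphaScreen acetylation signal above neutral controls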
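System: flag-PGC1a/GCN5 U2OS cells / Input: 7000 cells/well / Compound: single test concentration per compound / Incubation: overnight compound treatment, 37 °C / Technique: AlphaScreen on lysates with anti-acetyl-lysine antibody, acceptor and donor beads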
Starred values were filed as active, the others as inactive.

SMILES	PGC1a Ac signal
N#Cc1ccc(Cn2c(=O)c(C#N)c3n(c2=O)CCC3)cc1	-47
CN1CCN(c2ccc([N+](=O)[O-])cc2C(=O)Nc2ccccc2)CC1	-46
COc1ccc(C(=O)Nc2ccc(S(=O)(=O)Nc3cc(C)nc(C)n3)cc2)cc1	-43
COc1ccc(Nc2ccnc3ccccc23)cc1	-51
COCC#Cc1cnc2c(c1)C(=O)N([C@H](C)CO)C[C@@H](C)[C@@H](CN(C)C(=O)c1cccnc1)O2	-44
Cc1occc1C(=O)N/N=C/C(Br)=C/c1ccccc1	164*
CCOC(=O)C1=C(Nc2ccccc2)OCC1=O	-47
CCOC(=O)c1c(NC(=O)c2ccoc2C)sc2c1CCC2	-57
CC(C)c1ccc(/C=N/NC(=O)C2CCCC2)cc1	-46
O=C(Nc1ccccc1F)N1CCCCN2[C@H](CO)[C@H](c3ccc(C#Cc4ccccc4)cc3)[C@H]2C1	72*
CCCNC(=O)CN(C)C(=O)c1n[nH]c2ccccc12	-43
O=C(O)C1CCCN1S(=O)(=O)c1ccc(Br)s1 (configuration not stated) (tested in a mixture with another compound)	-42
Cc1cc(-c2c(C)[nH]n(-c3ccc(Cl)cc3)c2=O)n(-c2ccccc2)n1	-42
O=C(Nc1nc2c(s1)CN(Cc1ccccc1)CC2)c1c(F)cccc1F	-41
COc1cccc(CN2C[C@@H]3N[C@H](C2)C3c2ccc(-c3ccccc3OC)cc2)c1 (some centres not stated)	58*
Cc1ccc(C)c(C(=O)Cn2ncc(Cl)c(Cl)c2=O)c1	485*
O=c1cc(CSc2ccccn2)[nH]c(=O)[nH]1	-44
CCn1c(SCC(=O)Nc2ccc(OC)c(OC)c2)nnc1-c1cccs1	-41
CC(CCC(=O)O)C1CCC2C3CCC4CC(O)CCC4(C)C3CC(O)C12C (configuration not stated)	-49
CCN(CC)CCOc1ccc(/C(=C(\Cl)c2ccccc2)c2ccccc2)cc1	80*
C[C@H](CO)N1C[C@H](C)[C@@H](CN(C)Cc2ccc(C(F)(F)F)cc2)Oc2ccc(NS(=O)(=O)c3ccc(F)cc3)cc2C1=O	-103
CC(C)NC(=O)N(C)C[C@H]1OCCCC[C@@H](C)Oc2ccc(NC(=O)CCCN(C)C)cc2C(=O)N([C@@H](C)CO)C[C@@H]1C	-51
C[C@@H]1CN([C@H](C)CO)C(=O)CCCn2nncc2CO[C@@H]1CN(C)S(=O)(=O)c1cn(C)cn1	-101
COc1ccc(S(=O)(=O)N2CC[C@@H]3[C@H](CO)Nc4ccc(-c5ccccc5F)cc4[C@@H]32)cc1	51*
O=C1/C(=C\c2ccc(Cl)c(Cl)c2)CN(C(=O)CCN2CCOCC2)C/C1=C/c1ccc(Cl)c(Cl)c1	-54
SMILES	PGC1a Ac signal
COc1ccc(-n2c(C)c([N+](=O)[O-])c3ccc(O)c(CN(C)C)c32)cc1	-37
CCCC[C@@]1(C2CCCC2)Cc2cc(OCC(=O)O)c(Cl)c(Cl)c2C1=O	-95
CCCCN(c1ccccc1)c1ncnc(N)c1[N+](=O)[O-]	-52
COCCNC(=O)C(c1ccc(F)cc1)N(Cc1ccco1)C(=O)CCC(=O)Nc1nccs1 (configuration not stated)	-41
CC(C)(C)c1ccc(NC(=O)N2CCCN(c3ccc([N+](=O)[O-])cn3)CC2)cc1	186*
Cn1cc(C(=O)N/N=C/C(Br)=C\c2ccccc2)ccc1=O	128*
C#CC(=O)N(c1cc(OC)ccc1OC)C(C(=O)NC1CCCC1)c1cccs1 (configuration not stated)	-88
Cc1cc(-c2ccc(Cl)cc2)n2ncnc2n1	-48
CCOC(=O)c1ccc(N2C(=O)CC(N3CCC(O)(c4ccc(Br)cc4)CC3)C2=O)cc1 (configuration not stated)	-47
CC(C)(C)NC(=O)c1ccc(Sc2ccccc2)c([N+](=O)[O-])c1	-81
CC(=O)c1ccc(NC(=O)c2ccc([N+](=O)[O-])o2)cc1	101*
O=[N+]([O-])c1ccc(S(=O)(=O)c2cccc(C(F)(F)F)c2)nc1	172*
Cc1ccc(OCC(=O)N2CC(C)OC(C)C2)c([N+](=O)[O-])n1 (configuration not stated)	-43
Clc1ccccc1CN1CCSCC1	-47
Cc1ccccc1-c1ccc(C2[C@@H]3CN(C(=O)Nc4cccc(F)c4)C[C@H]2N3)cc1 (some centres not stated)	56*
COc1ccc(CCNC(=O)COC(=O)c2ccco2)cc1OC	108*
CNC(=O)c1nnsc1S(=O)c1ccc(Cl)cc1 (configuration not stated)	117*
COc1ccc(N(CC(=O)Nc2ccccc2Cl)S(=O)(=O)c2ccc(C)cc2)cc1OC	-45
CCc1ccc(N/C(SCc2ccccc2C)=C(/C#N)C(=O)NCc2ccco2)cc1	84*
CC1=C(C(=O)OCc2ccc3c(c2)OCO3)C(c2ccccc2)NC(=O)N1 (configuration not stated)	-56
CCOc1ccccc1NC(=O)c1ccc2ccccc2c1	-88
Cc1cccc2cc(CN(Cc3nnnn3Cc3ccco3)C3CCCC3)c3nnnn3c12	55*
C[C@H]1CN([C@@H](C)CO)C(=O)c2cc(-c3cccc(C(=O)N(C)C)c3)cnc2O[C@@H]1CN(C)S(=O)(=O)c1ccc(F)cc1	-21
COc1ccc([N+](=O)[O-])cc1NCc1ccccc1	84*
CCOC(=O)C1CCCN(C(=O)CSc2ccc(Br)cc2)C1 (configuration not stated)	-78
SMILES	PGC1a Ac signal
CCc1ccc(C(=O)NNC(=O)Cn2c(=O)cnc3ccccc32)cc1	-40
CCC(C)(C)n1nnnc1C(c1cccnc1)N1CCCC(C)C1 (configuration not stated)	-43
COc1cccc(S(=O)(=O)N(C)C[C@@H]2Oc3cc(C4=CCCC4)ccc3S(=O)(=O)N([C@H](C)CO)C[C@@H]2C)c1	59*
COc1ccccc1N=C1NC(=O)/C(=C/c2ccc(N(C)C)cc2)S1	55*
O=C(Cc1ccccn1)NCC[C@@H]1CC[C@H](NC(=O)Nc2ccc(C(F)(F)F)cc2)[C@H](CO)O1	-78
O=C1NC(=S)S/C1=C\C=C\c1ccc([N+](=O)[O-])o1	73*
Cc1ccc(S(=O)(=O)C(NC(=O)c2ccccc2)=C(Cl)Cl)cc1	60*
O=S(=O)(c1ccc(Cl)cc1)c1snnc1-c1ccccc1	-42
Cc1cc(Cl)ccc1OCC(=O)Nc1cccc(S(=O)(=O)NC2=NCCCCC2)c1	-41
O=C(c1ccccc1)c1nn(-c2ccc(Cl)cc2)c(=O)cc1C(F)(F)F	179*
C[C@H](CO)N1C[C@H](C)[C@@H](CN(C)C(=O)CCN2CCCCC2)Oc2ncc(C#Cc3ccccn3)cc2C1=O	-48
CN(C)CCCN(C(=O)c1cc2cc([N+](=O)[O-])ccc2s1)c1nc2cc3c(cc2s1)OCCO3	-54
Cc1nc(NCCc2ccccc2)c2nnn(Cc3ccccc3Cl)c2n1	-42
CCOC(=O)c1ccc(NC(=O)Nc2ccc(F)cc2)cc1	-45
